{"source": "paper PMC11489560", "about": "(Molecular Therapy, 2024)", "molecules": {"B1": {"name": "brain-derived neurotrophic factor (protein, UniProt P23560 19-247, looked up)", "Neurotrophic factor BDNF …": "APMKEANIRGQGGLAYPGVRTHGTLESVNGPKAGSRGLTSLADTFEHVIEELLDEDQKVRPNEENNKDADLYTSRVMLSSQVPLEPPLLFLLEEYKNYLDAANMSMRVRRHSDPARRGELSVCDSISEWVTAADKKTAVDMSGGTVTVLEKVPVSKGQLKQYFYETKCNPMGYTKEGCRGIDKRHWNSQCRTTQSYVRALTMDSKKRIGWRFIRIDTSCVCTLTIKRGR"}}, "key": {"hippocampal slices": {"tested_on": "hippocampal slices", "assay": "Effect of BDNF on LTP in hippocampal slices", "parameters": "species or system rat", "settings": "control conditions (vehicle-exposed slices); BDNF 30 ng/mL", "procedure,_shortened": "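Acute hippocampal slices from male Wistar rats (7-10 weeks) recovered at least 60 min in gassed aCSF at 22°C-24°C, then exposed 3 h at room temperature to vehicle (PBS, pH 7.4). BDNF was tested in separate slices from the same rats. LTP magnitude was the normalized change in mean fEPSP slope 50-60 min post-induction versus the 10 min before induction.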"}, "hippocampal synaptosomes": {"tested_on": "hippocampal synaptosomes", "assay": "[3H]Glutamate release from hippocampal synaptosomes, effect of BDNF", "parameters": "species or system rat", "settings": "control conditions; BDNF 30 ng/mL", "procedure,_shortened": "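Hippocampal slices from male Wistar rats (7-10 weeks) were exposed 3 h to vehicle (PBS), then synaptosomes were isolated via 45% Percoll in KHR. Synaptosomes (1-2 mg/mL protein) equilibrated 5 min at 37°C in oxygenated aCSF and were loaded with [3H]glutamate, then given two K+ depolarizations. Release was expressed as % of total radioactivity per time point, and internal control curves from the same batch were subtracted. The BDNF effect was the integrated S2 peak area above basal tritium release.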"}}}
{"molecule": "B1", "values": [{"measurement": "LTP magnitude", "setting": "hippocampal slices", "value": "potentiated"}, {"measurement": "K+-evoked glutamate release", "setting": "hippocampal synaptosomes", "value": "potentiated"}]}
